Assay outcomes: PubChem BioAssay, several laboratories
Rows were chosen to be rich in hits. Some 2.6% of all compounds tested hit in one or more screens of this group.
NadD inh = blocks S. aureus nicotinate mononucleotide adenylyltransferase; AID 602399; purified NadD enzyme, colorimetric absorbance read-out; hit rate 0.78% among 360,000; inhibition, % at 20 µM; in the data active = inhibition above about 26%
Scp-1 inhibitor = Scp-1 (human) phosphatase inhibition | Q9GZU7 | Recombinant Scp1, phosphopeptide, malachite green phosphate absorbance | inhibition, % at 20 µM | hit rate 0.88% among 340,000;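 active = inhibition above about 50% at 20 µM, limit read from the data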;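 note: plate controls were DMSO wells with enzyme for no effect and wells lacking enzyme for full effect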
Target sequence (Q9GZU7 76-261 limits assumed): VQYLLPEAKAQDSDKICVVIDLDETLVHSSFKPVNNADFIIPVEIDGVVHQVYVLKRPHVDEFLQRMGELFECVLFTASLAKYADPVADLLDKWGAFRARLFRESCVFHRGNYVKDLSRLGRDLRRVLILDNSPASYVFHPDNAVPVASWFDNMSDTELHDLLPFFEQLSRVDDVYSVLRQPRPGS
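Material – SCP-1 phosphatase catalytic domain, residues 76-261 · Buffer or medium – Acidic Tris acetate buffer with magnesium and detergent · Also added – Phospho 17-mer peptide substrate · Compound – single 20 µM dose, 1% DMSO · Times – 45 min room-temperature reaction, 5 min colour, 30 min stabiliser · Technique – Phosphate-binding colour reagent, absorbance read at 630 nm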
rCAG binder = molecules binding r(CAG) RNA repeats. r(CAG) RNA repeat, TO-PRO-1 dye displacement fluorescence. inhibition, % at 3 µM. hit rate 1.3% among 370,000. AID 651821;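 active = inhibition above the plate cutoff, the mean of all test compounds on that plate plus 3 SD, cut at about 35% in these data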;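 note: 0% = DMSO alone and 100% = 100 µM mitoxantrone as full dye displacement; higher means more dye released from RNA so lower well fluorescence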
STEP block = STEP (human) phosphatase inhibition; P54829; recombinant STEP, OMFP fluorogenic substrate, fluorescence; inhibition, % at 20 µM; hit rate 0.25% among 360,000; AID 588621;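 active = inhibition at 20 µM, scaled per plate between control wells, above about 37%, limit read from the data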;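 note: 0% = DMSO with enzyme and substrate and 100% = substrate only without enzyme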
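Test system: STEP tyrosine phosphatase / Reagent: OMFP at 25 µM / Doses: 20 µM, 1% DMSO / Read-out: percent inhibition scaled to no-enzyme and uninhibited-enzyme controls, plate-pattern corrected / Detection: FITC-channel fluorescence of OMFP product / Medium: Bis-Tris buffer pH 6.0, 2.5 mM DTT, 0.005% Tween 20 / Schedule: 20 min at room temperature, dark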
LMPTP inh = LMPTP (human) inhibition; recombinant LMPTP-A, OMFP fluorogenic substrate, fluorescence intensity; hit rate 0.22% among 360,000; P24666; inhibition, % at 20 µM;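 active = compounds that cut the enzyme signal by at least half of the control window in the single-dose screen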;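 note: plate controls were DMSO wells with enzyme plus substrate for no effect and substrate without enzyme for full effect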
Target sequence (P24666 whole entry, looked up): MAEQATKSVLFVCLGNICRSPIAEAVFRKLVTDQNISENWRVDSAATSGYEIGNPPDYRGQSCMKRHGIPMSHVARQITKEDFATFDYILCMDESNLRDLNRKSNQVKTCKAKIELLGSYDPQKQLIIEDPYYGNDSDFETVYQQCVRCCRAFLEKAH
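Test system – LMPTP-A phosphatase enzyme · Quantity – 0.625 nM LMPTP-A final · Reagent – OMFP substrate, 400 µM final · Dosing – one test concentration per compound, 20 µM, with 3% DMSO overall · Timing – 50 min enzyme reaction at room temperature, protected from light · Detection – fluorescence intensity · Controls – substrate-only low control, DMSO enzyme-plus-substrate high control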
NadD conf = NadD (S. aureus) inhibition, single concentration confirmation; shares compounds with NadD inh; purified S. aureus NadD, colorimetric enzyme assay; inhibition, % at 20 µM; hit rate 13% among 2,000; in the data active = inhibition mostly above about 42%, no sharp cut-off; inactive = mostly below about 42%
Active calls of the source: *.

`COc1ccc(-c2cc(CNc3nc(NC(C)C)nc4cc(-c5ccccc5)sc34)on2)cc1` gave NadD inh 34*, rCAG binder 8, STEP block 12, LMPTP inh 7 and NadD conf 21.
For O=C(NCCN1C(=O)C2C3C=CC(C3)C2C1=O)c1cc(Cl)cc(Cl)c1 (centres undefined) the results were rCAG binder 1.
For O=C(NN1C(=O)/C(=C/c2ccc(O)cc2)SC1=S)c1ccccc1O the results were NadD inh -7, Scp-1 inhibitor -17, rCAG binder 2, STEP block -3 and LMPTP inh 1.
`CCCCn1c(-c2cccc(Br)c2)nc2cc3[nH]c(=O)c(C(C)C)nc3cc21` gave NadD inh 14, Scp-1 inhibitor -3, rCAG binder 7, STEP block 3 and LMPTP inh 3.
For COc1ccc(Nc2nnc(SC(C(=O)Nc3ccc(OC)c(Cl)c3)c3ccccc3)s2)cc1 (centres undefined) the results were NadD inh 32*, Scp-1 inhibitor 3, rCAG binder 19, STEP block -2, LMPTP inh 5 and NadD conf 48.
CC(C)C[C@@H](CN1CCC[C@H]1CN1C(=O)C(=O)NC[C@@H]1Cc1ccccc1)N1C[C@H](Cc2ccc(O)cc2)N(CC2CCCCCC2)C(=O)C1=O was read as NadD inh 41*, rCAG binder 9, LMPTP inh 6 and NadD conf 33.
`CCOC(=O)c1ccc(N=C2C(=S)N(c3ccc(C(=O)OCC)cc3)C(=N)N2/N=C/c2ccccc2)cc1` gave NadD inh 39*, Scp-1 inhibitor 14, rCAG binder 12, STEP block 1, LMPTP inh 1 and NadD conf 13.
`N=c1c(S(=O)(=O)c2ccc(Cl)cc2)cc2c(=O)n3ccccc3nc2n1C1CCCCC1` gave NadD inh 43*, Scp-1 inhibitor 5, rCAG binder -2, STEP block 4, LMPTP inh 4 and NadD conf 21.
CCOc1nc2ccccc2nc1NS(=O)(=O)c1ccccc1 was read as NadD inh -2, Scp-1 inhibitor 4, rCAG binder 6, STEP block -1 and LMPTP inh -2.
`CCCCCCNC(=O)C1CSCCS(=O)(=O)N1Cc1ccc(C)cc1` (centres undefined) gave rCAG binder -1.
For COC(=O)C1CN(Cc2ccccc2)CCS(=O)(=O)N1Cc1ccc(C(F)(F)F)cc1 (centres undefined) the results were rCAG binder 1.
`COc1cc(C2c3c(c(C)c(C)oc3=O)Oc3c(C)c(C)oc(=O)c32)ccc1OS(=O)(=O)c1ccc(C)cc1` gave NadD inh 32*, Scp-1 inhibitor -2, rCAG binder 8, STEP block 3, LMPTP inh 2 and NadD conf 2.
`O=C(NC1CCCCN(Cc2ccc(Cl)cc2)C1=O)c1cccc2nsnc12` (centres undefined) gave rCAG binder 5.
Screening COc1ccc(CCNC(=O)c2cc3c(C)nn(-c4ccccc4)c3s2)cc1OC returned rCAG binder 7.
For CCOc1cc(OCC)cc(C(=O)O)c1 the results were NadD inh 6, Scp-1 inhibitor -5, rCAG binder -3, STEP block -1 and LMPTP inh -1.
O=c1c2ccccc2nc(/C=C/c2c[nH]c3ccccc23)n1-c1ccc([N+](=O)[O-])cc1 was read as NadD inh 40*, Scp-1 inhibitor 9, rCAG binder 3, STEP block 3, LMPTP inh 1 and NadD conf -1.
Screening COc1ccc2nc(NC(=O)C3CCN(S(=O)(=O)c4cccc5nsnc45)CC3)sc2c1 returned NadD inh 41*, Scp-1 inhibitor -2, rCAG binder 19, STEP block -2, LMPTP inh 0 and NadD conf 19.
Cc1c(C(=O)N/N=C/c2ccc(-c3ccccc3[N+](=O)[O-])o2)sc(N)c1C#N was read as NadD inh 36*, Scp-1 inhibitor -6, rCAG binder 33, STEP block 3, LMPTP inh 3 and NadD conf 20.
Screening COc1ccc(Br)cc1/C=N/NC(=O)c1nc(-c2ccccc2)n2c1CCCCC2 returned NadD inh 39*, Scp-1 inhibitor 0, rCAG binder -3, STEP block 6, LMPTP inh 13 and NadD conf 13.
Cn1c(C(=O)N2CCN(c3ccc(Cl)cc3)CC2)cc2c(=O)[nH]c3ccccc3c21 was read as NadD inh 17, Scp-1 inhibitor -3, rCAG binder 4, STEP block 3 and LMPTP inh 4.
O=C(CSc1nc2c(cnn2-c2ccc(F)cc2)c(=O)[nH]1)N1N=C(c2cccs2)CC1c1ccc(F)cc1 (centres undefined) was read as NadD inh 54*, rCAG binder 6, STEP block -4, LMPTP inh 3 and NadD conf 1.
For COc1ccc(NS(=O)(=O)c2ccc(O)c(NC(=O)c3cc4c(C)nn(-c5ccc(F)cc5)c4s3)c2)cc1 the results were NadD inh 47*, Scp-1 inhibitor 16, STEP block -2, LMPTP inh 3 and NadD conf 40.
Screening C[C@@H]1COc2cccc(N3CCSCC3)c2S(=O)(=O)N1C returned rCAG binder 0.
Screening CN(C)c1cccc(/C=C2\CC3(OC(=O)c4ccccc4)CCCN2C3)c1 (centres undefined) returned rCAG binder 5.
`CCCCn1c(-c2ccc(Cl)c(Cl)c2)nc2cc3[nH]c(=O)c(C(C)C)nc3cc21` gave NadD inh 38*, Scp-1 inhibitor 5, rCAG binder 9, STEP block 3, LMPTP inh 2 and NadD conf 16.
`Cc1cc2nc(-c3ccco3)c(Cc3cccc(Cl)c3)n2c(C)c1Br` gave NadD inh 61*, rCAG binder 34, LMPTP inh 12 and NadD conf 21.
Screening Nc1cc(=O)[nH]c(SCC(=O)N2N=C(c3ccc4ccccc4c3)CC2c2ccccc2)n1 (centres undefined) returned NadD inh 40*, Scp-1 inhibitor 3, rCAG binder 13, STEP block -1, LMPTP inh 3 and NadD conf 39.
